Data taken from ChEMBL document CHEMBL4480410, “Targeting the MKK7-JNK (Mitogen-Activated Protein Kinase Kinase 7-c-Jun N-Terminal Kinase) Pathway with Covalent Inhibitors” (J Med Chem, 2019).
pIC50: −log10 of the molar value.

Tests used:
[1] = Inhibition of N-terminal His-tagged MKK7 beta1 S273D/T275D double mutant (unknown origin) expressed in insect cells using JNK1 K55M mutant as substrate by ADP-Glo assay; design: species or system Homo sapiens
How it was run: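 ADP-Glo luminescence run per supplier protocol. Kinase: MKK7 beta1 (aa 1-462, TEV-cleavable N-terminal His6 tag, S273D/T275D) expressed in Sf9 insect cells, used at 20 nM. Substrate: JNK1 K55M at 5 µM. Compound dispensed acoustically; read on plate reader.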

[2] = molecular target: T1, Cytoplasmic tyrosine-protein kinase BMX (Homo sapiens) (UniProt P51813); experiment: Inhibition of BMX (unknown origin) at 1 uM by proQinase-based assay relative to control
T1 sequence (whole entry): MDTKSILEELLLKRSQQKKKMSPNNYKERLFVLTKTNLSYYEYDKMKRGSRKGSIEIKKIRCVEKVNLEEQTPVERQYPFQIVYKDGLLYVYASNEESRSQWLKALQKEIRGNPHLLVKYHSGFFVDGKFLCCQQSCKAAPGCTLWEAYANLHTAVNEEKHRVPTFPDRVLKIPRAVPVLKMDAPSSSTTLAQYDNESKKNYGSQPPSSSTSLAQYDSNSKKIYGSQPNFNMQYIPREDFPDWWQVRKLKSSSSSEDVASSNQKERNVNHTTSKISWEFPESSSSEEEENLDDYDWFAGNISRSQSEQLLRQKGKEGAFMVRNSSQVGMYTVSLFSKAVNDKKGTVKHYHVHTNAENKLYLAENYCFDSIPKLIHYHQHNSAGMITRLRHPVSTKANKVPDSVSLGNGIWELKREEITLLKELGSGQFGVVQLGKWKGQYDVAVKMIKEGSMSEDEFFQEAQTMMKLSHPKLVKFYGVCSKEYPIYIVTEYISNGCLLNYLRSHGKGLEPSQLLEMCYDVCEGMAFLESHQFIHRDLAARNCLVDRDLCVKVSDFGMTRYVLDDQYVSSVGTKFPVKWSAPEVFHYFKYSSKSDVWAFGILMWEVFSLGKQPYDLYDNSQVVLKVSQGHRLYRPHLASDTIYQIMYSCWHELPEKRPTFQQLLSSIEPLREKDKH

[3] = molecular target: Tyrosine-protein kinase BTK (Homo sapiens) (UniProt Q06187); experiment: Inhibition of BTK (unknown origin) at 1 uM by proQinase-based assay relative to control
[4] = molecular target: T2, Tyrosine-protein kinase JAK3 (Homo sapiens) (UniProt P52333); experiment: Inhibition of JAK3 (unknown origin) at 1 uM by proQinase-based assay relative to control
T2 sequence (whole entry): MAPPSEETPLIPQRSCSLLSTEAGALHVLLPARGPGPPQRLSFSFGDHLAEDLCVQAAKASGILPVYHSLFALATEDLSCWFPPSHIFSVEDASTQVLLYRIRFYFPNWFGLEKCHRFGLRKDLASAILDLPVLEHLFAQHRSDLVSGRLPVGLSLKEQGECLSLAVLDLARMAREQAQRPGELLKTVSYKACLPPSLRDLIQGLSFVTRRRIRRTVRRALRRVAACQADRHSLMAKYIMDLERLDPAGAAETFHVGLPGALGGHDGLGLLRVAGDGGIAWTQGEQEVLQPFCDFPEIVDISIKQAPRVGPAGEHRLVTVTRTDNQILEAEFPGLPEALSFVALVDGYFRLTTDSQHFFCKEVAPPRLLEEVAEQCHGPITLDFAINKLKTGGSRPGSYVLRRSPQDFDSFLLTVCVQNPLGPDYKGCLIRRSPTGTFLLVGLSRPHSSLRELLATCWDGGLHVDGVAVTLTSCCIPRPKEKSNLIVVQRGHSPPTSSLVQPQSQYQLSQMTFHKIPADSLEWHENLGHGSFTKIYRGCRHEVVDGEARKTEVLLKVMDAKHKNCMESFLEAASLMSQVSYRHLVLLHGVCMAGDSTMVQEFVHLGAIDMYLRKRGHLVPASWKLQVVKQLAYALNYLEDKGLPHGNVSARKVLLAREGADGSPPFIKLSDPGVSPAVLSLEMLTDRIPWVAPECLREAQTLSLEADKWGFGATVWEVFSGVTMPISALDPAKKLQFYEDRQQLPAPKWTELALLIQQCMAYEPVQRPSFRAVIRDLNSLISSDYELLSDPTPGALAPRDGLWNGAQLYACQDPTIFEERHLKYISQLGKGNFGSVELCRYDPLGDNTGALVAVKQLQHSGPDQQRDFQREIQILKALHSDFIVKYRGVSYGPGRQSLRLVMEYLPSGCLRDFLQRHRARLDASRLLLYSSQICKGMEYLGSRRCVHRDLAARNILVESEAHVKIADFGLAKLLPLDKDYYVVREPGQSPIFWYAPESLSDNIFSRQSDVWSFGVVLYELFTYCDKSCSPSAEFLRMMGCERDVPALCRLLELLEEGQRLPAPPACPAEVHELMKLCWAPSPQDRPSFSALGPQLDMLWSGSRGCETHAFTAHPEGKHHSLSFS

[5] = Apparent permeability across apical to basolateral side in human Caco2 cells at 5 uM after 2 hrs by transwell membrane based assay; assay type: ADME, cell-based; details: Caco-2
How it was run: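 10 mM DMSO stock diluted to 5 µM final in HBSS pH 7.4; 2 h at 37 °C, 5% CO2 on Caco-2 monolayers grown 21 days on transwell membranes.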

[6] = Stability in human plasma assessed as compound remaining at 5 uM after 1 hr by LC/MS analysis; assay type: ADME, cell-free; details: read-out: Stability
How it was run: (§1)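 Compound at 5 µM incubated 1 h at 37 °C in human or mouse plasma; percentage remaining quantified by LC/MS.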

[7] = Stability in mouse plasma assessed as compound remaining at 5 uM after 1 hr by LC/MS analysis; assay type: ADME, cell-free; details: read-out: Stability; how it was run: as §1
[8] = Protein binding in human plasma at 5 uM after 6 hrs by LC/MS analysis; assay type: ADME, cell-free; details: read-out: PPB (converted)
How it was run: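 Equilibrium dialysis of plasma with compound at 5 µM, 6 h at 37 °C; final compound concentrations determined by LC/MS to give percent bound.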

in vitro = details: mouse, liver microsomes

Chain of Tyrosine-protein kinase BTK (Homo sapiens) (Q06187 whole entry): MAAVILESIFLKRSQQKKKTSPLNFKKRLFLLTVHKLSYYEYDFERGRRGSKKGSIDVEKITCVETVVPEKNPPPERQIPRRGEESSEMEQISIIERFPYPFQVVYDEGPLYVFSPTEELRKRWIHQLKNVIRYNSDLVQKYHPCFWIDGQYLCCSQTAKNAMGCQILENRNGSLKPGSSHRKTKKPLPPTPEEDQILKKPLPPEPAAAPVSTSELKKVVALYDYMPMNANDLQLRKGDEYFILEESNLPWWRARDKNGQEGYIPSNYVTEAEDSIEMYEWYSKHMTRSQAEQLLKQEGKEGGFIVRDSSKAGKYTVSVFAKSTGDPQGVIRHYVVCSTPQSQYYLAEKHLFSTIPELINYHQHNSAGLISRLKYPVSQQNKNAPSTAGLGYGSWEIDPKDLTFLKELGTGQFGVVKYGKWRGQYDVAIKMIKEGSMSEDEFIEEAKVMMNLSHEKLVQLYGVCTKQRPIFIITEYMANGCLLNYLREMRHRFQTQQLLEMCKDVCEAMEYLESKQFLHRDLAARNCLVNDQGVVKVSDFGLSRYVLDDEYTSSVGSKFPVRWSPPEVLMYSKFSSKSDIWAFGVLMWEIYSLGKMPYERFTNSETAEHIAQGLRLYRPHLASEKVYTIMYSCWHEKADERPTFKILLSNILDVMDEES

inhibition [2]: > 50%
inhibition [3]: > 50%
inhibition [4]: > 50%
Papp A→B at 2 h, 5 µM [5]: 20 ×10⁻⁶ cm/s
remaining at 1 h, 5 µM [6]: > 99%
remaining at 1 h, 5 µM [7]: 70.4%
fraction unbound at 6 h, 5 µM [8]: 0.04
microsomal CLint at 1 h, 3 µM (in vitro): 124 µL/min/mg
SMILES: C=CC(=O)N1CCC[C@@H](n2nc(-c3cn(-c4ccc(C(C)=O)cc4)nn3)c3c(N)ncnc32)C1
pIC50 [1]: 8.00
